# Experimental data: ChEMBL document CHEMBL1146196, “Bactericidal activity and resistance development profiling of dalbavancin” (2007)
# Calls of active or inactive are those of the source. The calls are words filed in the database; no cut-off is given here.
# Experiments:
# Streptococcus pyogenes [1] = assay: Antimicrobial activity against erythromycin-resistant Streptococcus pyogenes FB764371 by broth microdilution method; assay type: functional
# Procedure, shortened: (§1)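 Clinical US hospital isolates. The medium was supplemented with 2 to 5% lysed horse blood.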
# [2] = tested on: Staphylococcus haemolyticus; assay: Antimicrobial activity against Staphylococcus haemolyticus FB954177 by broth microdilution method; assay type: functional
# Staphylococcus aureus [3] = assay: Bacterial killing activity of methicillin-susceptible Staphylococcus aureus at 8 to 32 ug/ml; assay type: functional
# Enterococcus faecium [4] = assay: Antimicrobial activity against vancomycin-susceptible Enterococcus faecium FB769334
# Streptococcus pyogenes [5] = assay: Bactericidal activity against Streptococcus pyogenes; assay type: functional
# Streptococcus pyogenes [6] = assay: Antimicrobial activity against erythromycin-susceptible Streptococcus pyogenes FB1041626 by broth microdilution method; assay type: functional; procedure, shortened: as §1
# Staphylococcus aureus [7] = assay: Antimicrobial activity against methicillin-susceptible Staphylococcus aureus FB1050986 by broth microdilution method; assay type: functional
# Procedure, shortened: (§2)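 Clinical staphylococcal isolates from US hospitals with known resistance phenotypes.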
# Enterococcus faecium [8] = assay: Antimicrobial activity against vancomycin-susceptible Enterococcus faecium FB767191
# Streptococcus pyogenes [9] = assay: Antimicrobial activity against erythromycin-susceptible Streptococcus pyogenes FB1041775 by broth microdilution method; assay type: functional
# [10] = tested on: Staphylococcus epidermidis; assay: Antimicrobial activity against methicillin-resistant Staphylococcus epidermidis FB750345 by broth microdilution method; assay type: functional; procedure, shortened: as §2
# [11] = tested on: Staphylococcus epidermidis; assay: Antimicrobial activity against methicillin-resistant Staphylococcus epidermidis FB896283 by broth microdilution method; assay type: functional; procedure, shortened: as §2
# Staphylococcus aureus [12] = assay: Antimicrobial activity against vancomycin-intermediate Staphylococcus aureus FB988644; assay type: functional
# Enterococcus faecalis [13] = assay: Antimicrobial activity against vancomycin-susceptible Enterococcus faecalis FB766323; assay type: functional
# Staphylococcus aureus [14] = assay: Bacterial killing activity of methicillin-resistant Staphylococcus aureus at 8 to 32 ug/ml; assay type: functional
# Staphylococcus aureus [15] = assay: Bacterial killing activity of vancomycin-intermediate Staphylococcus aureus at 8 to 32 ug/ml; assay type: functional
# Staphylococcus aureus [16] = assay: Antimicrobial activity against methicillin-resistant Staphylococcus aureus FB1065524 by broth microdilution method; assay type: functional; procedure, shortened: as §2
# [17] = tested on: Staphylococcus haemolyticus; assay: Antimicrobial activity against Staphylococcus haemolyticus FB953975 by broth microdilution method; assay type: functional
# Staphylococcus aureus [18] = assay: Antimicrobial activity against methicillin-susceptible Staphylococcus aureus FB892379 by broth microdilution method; assay type: functional; procedure, shortened: as §2
# Enterococcus faecalis [19] = assay: Antimicrobial activity against vancomycin-susceptible Enterococcus faecalis FB766782; assay type: functional
# Staphylococcus aureus [20] = assay: Antimicrobial activity against methicillin-resistant Staphylococcus aureus FB1051634 by broth microdilution method; assay type: functional; procedure, shortened: as §2
# [21] = tested on: Staphylococcus epidermidis; assay: Antimicrobial activity against methicillin-resistant Staphylococcus epidermidis FB758988 by broth microdilution method; assay type: functional; procedure, shortened: as §2
# Staphylococcus aureus [22] = assay: Bacterial killing activity of methicillin-resistant Staphylococcus aureus at 0.25 ug/ml; assay type: functional, organism-based
# Procedure, shortened: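 Time-kill per CLSI with a starting inoculum of approximately 10^7 CFU/ml. Dalbavancin was tested at 0.25, 1, 4 and 16 µg/ml, chosen to reflect free plasma levels plus a lower level. Viable counts were taken over 24 h and reported as log10 decrease.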
# Streptococcus pyogenes [23] = assay: Bacterial killing activity of Streptococcus pyogenes at >=1 ug/ml; assay type: functional
# Procedure, shortened: (§3)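 CLSI time-kill in medium with 2 to 5% lysed horse blood; starting inoculum approximately 10^7 CFU/ml; dalbavancin at 0.25, 1, 4 and 16 µg/ml; viable counts followed to 24 h, killing expressed as log10 decrease.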
# Staphylococcus aureus [24] = assay: Bacterial killing activity of methicillin-susceptible Staphylococcus aureus at 0.25 ug/ml; assay type: functional, organism-based
# Procedure, shortened: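 Time-kill per CLSI; inoculum approximately 10^7 CFU/ml; dalbavancin at 0.25, 1, 4 and 16 µg/ml; viable counts after 24 h exposure, expressed as log10 reduction.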
# Streptococcus pyogenes [25] = assay: Bacterial killing activity of Streptococcus pyogenes at 0.25 ug/ml; assay type: functional; procedure, shortened: as §3
Compound,MBC (Streptococcus pyogenes [1]) [µg/mL],MBC [2] [µg/mL],MIC [2] [µg/mL],MBC (Enterococcus faecium [4]) [µg/mL],MBC (Streptococcus pyogenes [6]) [µg/mL],MBC (Staphylococcus aureus [7]) [µg/mL],MBC (Enterococcus faecium [8]) [µg/mL],MBC (Streptococcus pyogenes [9]) [µg/mL],MBC [10] [µg/mL],MBC [11] [µg/mL],MBC (Staphylococcus aureus [12]) [µg/mL],MBC (Enterococcus faecalis [13]) [µg/mL],MBC (Staphylococcus aureus [16]) [µg/mL],MBC [17] [µg/mL],MIC [17] [µg/mL],MBC (Staphylococcus aureus [18]) [µg/mL],MBC (Enterococcus faecalis [19]) [µg/mL],MBC (Staphylococcus aureus [20]) [µg/mL],MBC [21] [µg/mL],other results
CN[C@H](CC(C)C)C(=O)N[C@H]1C(=O)N[C@@H](CC(N)=O)C(=O)N[C@H]2C(=O)N[C@H]3C(=O)N[C@H](C(=O)N[C@H](C(=O)O)c4cc(O)cc(O)c4-c4cc3ccc4O)[C@H](O)c3ccc(c(Cl)c3)Oc3cc2cc(c3O[C@@H]2O[C@H](CO)[C@@H](O)[C@H](O)[C@H]2O[C@H]2C[C@](C)(N)[C@H](O)[C@H](C)O2)Oc2ccc(cc2Cl)[C@H]1O [VANCOMYCIN],0.5,> 32,1,16,0.5,2,> 32,> 2,2,2,8,> 32,1,4,4,1,> 32,1,2,Log10 cfu (Staphylococcus aureus [3]): >=3; Log10 cfu (Streptococcus pyogenes [5]): <2; Log10 cfu (Staphylococcus aureus [14]): >=3; Log10 cfu (Staphylococcus aureus [15]): >=3
CN[C@H]1C(=O)N[C@@H]2Cc3ccc(cc3)Oc3cc4cc(c3O[C@@H]3O[C@H](C(=O)O)[C@@H](O)[C@H](O)[C@H]3NC(=O)CCCCCCCCC(C)C)Oc3ccc(cc3Cl)[C@@H](O)[C@@H]3NC(=O)[C@H](NC(=O)[C@@H]4NC(=O)[C@@H](NC2=O)c2cc(cc(O)c2Cl)Oc2cc1ccc2O)c1ccc(O)c(c1)-c1c(O[C@H]2O[C@H](CO)[C@@H](O)[C@H](O)[C@@H]2O)cc(O)cc1[C@@H](C(=O)NCCCN(C)C)NC3=O [DALBAVANCIN],0.008,0.12,0.03,2,0.008,1,2,0.25,0.06,0.03,2,8,0.5,0.25,0.12,0.06,4,0.06,0.06,MIC (Streptococcus pyogenes [1]): 0.008 µg/mL; Activity (Staphylococcus aureus [22]): Active; MIC (Enterococcus faecium [4]): 0.015 µg/mL; MIC (Streptococcus pyogenes [6]): 0.008 µg/mL; MIC (Staphylococcus aureus [7]): 0.06 µg/mL; MIC (Enterococcus faecium [8]): 0.03 µg/mL; MIC (Streptococcus pyogenes [9]): 0.008 µg/mL; Log10 cfu (Streptococcus pyogenes [23]): 5; MIC [10]: 0.06 µg/mL; MIC [11]: 0.03 µg/mL; MIC (Staphylococcus aureus [12]): 1 µg/mL; MIC (Enterococcus faecalis [13]): 0.03 µg/mL; Activity (Staphylococcus aureus [24]): Active; MIC (Staphylococcus aureus [16]): 0.06 µg/mL; Log10 cfu (Streptococcus pyogenes [25]): >3; MIC (Staphylococcus aureus [18]): 0.06 µg/mL; MIC (Enterococcus faecalis [19]): 0.06 µg/mL; MIC (Staphylococcus aureus [20]): 0.06 µg/mL; MIC [21]: 0.06 µg/mL
